hERG protect – hERG (human) protection from proarrhythmic block | hit rate 0.51% among 310,000 | activation (rescue from dofetilide block), less the hit threshold, % at 10 µM | AID 1511 | CHO-hERG, FluxOR thallium flux, dofetilide IC70 present;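 active = activation above the mean of controls blocked by dofetilide plus 5 SD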;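 also: thallium influx through hERG after potassium depolarization seen as dye fluorescence rise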
KCNQ1 inh – inhibitors of human KCNQ1 potassium channel. CHO-K1 KCNQ1, FluxOR thallium flux fluorescence; active compounds read high. hit rate 1.3% among 310,000. P51787. B-score at 10 µM;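 active = compounds whose thallium flux B-score, printed positive for inhibition, exceeds three library SD while starting fluorescence stays within three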;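 also: channel opened by potassium depolarization with thallium stimulus after 20 min compound exposure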
KCNK9 block – inhibitors of human KCNK9 two-pore domain potassium channel; hit rate 1.2% among 310,000; HEK293 KCNK9, FluxOR thallium flux fluorescence; active compounds read low; B-score at 10 µM; Q9NPC2;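 active = ratio B-score over 3 SD below the library mean, with starting fluorescence within 5 SD of its mean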;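 also: negative B-score means less thallium flux so channel inhibition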
Target sequence (Q9NPC2 whole entry, looked up, the tested form may be a part): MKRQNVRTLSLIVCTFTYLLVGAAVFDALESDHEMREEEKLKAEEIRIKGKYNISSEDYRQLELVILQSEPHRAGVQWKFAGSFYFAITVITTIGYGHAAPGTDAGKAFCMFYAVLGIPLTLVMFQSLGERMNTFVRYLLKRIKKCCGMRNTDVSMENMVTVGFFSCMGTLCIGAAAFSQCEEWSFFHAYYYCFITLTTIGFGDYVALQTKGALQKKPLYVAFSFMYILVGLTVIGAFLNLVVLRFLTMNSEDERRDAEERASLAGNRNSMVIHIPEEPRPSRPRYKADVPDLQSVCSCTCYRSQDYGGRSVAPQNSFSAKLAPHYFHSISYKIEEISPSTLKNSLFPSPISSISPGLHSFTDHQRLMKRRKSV
KCNQ1 act – potentiators or activators of human KCNQ1 potassium channel | P51787 | CHO-K1 KCNQ1, thallium flux FluxOR fluorescence; active compounds read high | B-score at 10 µM | hit rate 0.35% among 310,000;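 active = fluorescence ratio B-score, a plate-corrected score, at least three library SD, with initial intensity B-score within 5 SD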
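System: CHO-K1 cells stably expressing KCNQ1 / Medium: assay buffer for compound exposure, DMSO matched across wells / Reagent: thallium- and potassium-containing depolarizing buffer / Compound: one concentration, matched DMSO / Incubation: 20 min compound pretreatment at room temperature / Measured by: kinetic FluxOR fluorescence, 10 s baseline plus 110 s post-stimulus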
KCNK3 block – human KCNK3 channel inhibition, primary screen | O14649 | CHO-KCNK3 thallium flux, FluxOR fluorescence; active compounds read low | B-score at 10 µM | hit rate 0.84% among 340,000;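 active = B-score under library mean minus 4 SD, starting fluorescence ratio at most library mean plus 5 SD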;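 also: more negative B-score means stronger inhibition of thallium flux through KCNK3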
Target sequence (O14649 whole entry, looked up): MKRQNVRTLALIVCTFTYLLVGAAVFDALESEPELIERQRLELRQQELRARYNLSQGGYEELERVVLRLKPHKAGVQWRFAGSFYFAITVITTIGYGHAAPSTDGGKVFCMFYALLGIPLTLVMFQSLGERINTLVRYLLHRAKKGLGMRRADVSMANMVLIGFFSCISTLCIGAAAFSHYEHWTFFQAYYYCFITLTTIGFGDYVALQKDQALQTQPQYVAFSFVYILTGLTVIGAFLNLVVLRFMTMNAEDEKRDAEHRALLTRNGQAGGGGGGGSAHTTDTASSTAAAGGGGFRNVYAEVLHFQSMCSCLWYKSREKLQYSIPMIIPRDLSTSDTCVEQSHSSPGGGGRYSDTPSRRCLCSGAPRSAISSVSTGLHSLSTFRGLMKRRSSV
Cl transport mod – KCC2 (human) Cl- transport modulation. Q9H2X9. KCC2 cells, thallium flux FluoZin-2 fluorescence. B-score of Tl+ flux slope (higher = more flux/activation; lower = inhibition) at 10 µM. hit rate 2.2% among 190,000. AID 1456;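 active = thallium flux slope and its plate-corrected score both differing from the plate sample mean at a set confidence after two filtering rounds, in either direction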;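 also: slope of fluorescence scaled to starting intensity during 10 to 20 s after thallium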
KCC2 secondary – KCC2 (human) modulation, secondary assay. hit rate 15% among 3,700. HEK293-KCC2, thallium flux, FluoZin2 fluorescence; active compounds read high. normalised thallium flux (F/F0 slope) at 10 µM. shares compounds with Cl transport mod;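 active = thallium flux slope above the same plate's solvent-only control mean plus 3 SD; inconclusive = the two replicate wells disagree; inactive = no significant difference from solvent-only control wells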
KCC2 bumet counter – thallium flux persisting under bumetanide in KCC2 cells, counter-screen secondary assay. shares compounds with Cl transport mod. HEK293-KCC2 + bumetanide/ouabain, thallium flux FluoZin2; active compounds read high. normalized thallium flux at 10 µM. hit rate 49% among 3,700;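 active = thallium entry rate above the same plate's blocked-transporter control wells by more than 3 SD; inconclusive = the two repeat wells disagree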;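 also: raw slope of fluorescence over initial fluorescence between 10 and 20 s after thallium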
KCC2 secondary2 – KCC2 (human) modulation, second secondary assay; shares compounds with Cl transport mod; HEK293-KCC2, thallium flux FluoZin2 fluorescence; actives lie on both sides; F/F0 rise rate, 10–20 s post-thallium; normalized thallium flux at 10 µM; hit rate 23% among 3,700; AID 1715;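 active = thallium flux slope more than 3 SD above or below the plate's solvent-only control mean, mostly below; inconclusive = the two repeat wells disagreed; inactive = no significant shift from solvent-only controls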;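 also: raw slope with 0.1% DMSO as baseline and bumetanide as block control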
HEK counter1 – counter-screen for KCC2 modulators: effect in parental HEK293 cells; shares compounds with Cl transport mod; thallium flux FluoZin2, ouabain; baseline-ratio fluorescence slope, 10–20 s after thallium; thallium flux rate (normalised fluorescence) at 10 µM; hit rate 46% among 3,700; AID 1716;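 active = thallium flux rate significantly above the same plate's solvent-only control wells, beyond their mean plus 3 SD; inconclusive = the two replicate wells gave conflicting results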
KCC2 ouabain – confirmation of human KCC2 modulators with ouabain. HEK293-KCC2, thallium flux FluoZin2 fluorescence; bidirectional: low = inhibitor, high = activator. raw Tl+ flux slope (below DMSO = inhibition, above = activation) at 10 µM. hit rate 48% among 3,700. AID 1717. shares compounds with Cl transport mod;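 active = thallium flux slope beyond 3 SD from same-plate DMSO control mean in most replicates, usually higher, sometimes lower; inconclusive = repeat tests gave conflicting results; inactive = no significant difference from controls in most replicates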;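 also: slope of initial-normalized fluorescence between seconds 10 and 20 after thallium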
HEK counter2 – acts in parental HEK cells, second KCC2 counter-screen; hit rate 33% among 3,700; shares compounds with Cl transport mod; HEK293 parental, thallium flux FluoZin-2 fluorescence slope; AID 1718; thallium flux slope at 10 µM;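 active = thallium flux slope above the same plate's solvent-control mean plus 3 SD in both duplicate wells; inconclusive = duplicate wells that disagreed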;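 also: run without ouabain in cells lacking the KCC2 cotransporter; slope of fluorescence scaled to its starting value between 10 and 20 s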
* = called active by the depositor; i = inactive; ? = inconclusive; . = no result shown. Sampled rows, rich in hits. Any-hit rate of the full collection: about 4.1%.

SMILES | hERG protect | KCNQ1 inh | KCNK9 block | KCNQ1 act | KCNK3 block | Cl transport mod | KCC2 secondary | KCC2 bumet counter | KCC2 secondary2 | HEK counter1 | KCC2 ouabain | HEK counter2
CN(C)c1cc[n+](CC(=O)Nc2ccccc2C(F)(F)F)cc1 | 0 | i | i | i | i | . | . | . | . | . | . | .
COC(=O)[C@@H](NC(=O)O[C@@H]1C(=O)c2ccc(OC)cc2O[C@H]1c1cccc(C(F)(F)F)c1)C(C)C | -7 | i | i | i | . | 5.6* | 0.0064 | 0.011* | 0.031 | 0.015* | ? | 0.013*
S=c1[nH]nc(-c2cccc(Cl)c2)n1Cc1ccccc1 | -6 | i | i | i | i | 4* | 0.015* | 0.044* | 0.037 | ? | 0.038* | ?
COc1ccc2[nH]c(=O)c(CN(C(=O)c3cccnc3)c3ccc(C)cc3)cc2c1 | -6 | i | i | i | i | 0.0073 | . | . | . | . | . | .
CCOc1ccc2c(c1)-c1c(ssc1=S)C(C)(C)N2 | -1 | i | i | i | i | -0.096 | . | . | . | . | . | .
COC(=O)c1sc(NC(=O)c2ccc(Cn3cc(Cl)cn3)o2)c(C#N)c1C | -4 | i | i | i | i | . | 0.008 | 0.007 | 0.029 | 0.0064 | 0.042* | 0.01
O=C(O)CC/C(=C\c1ccccc1[N+](=O)[O-])c1nc2ccccc2s1 | -10 | i | i | i | i | -4.1* | 0.0092 | 0.0072 | ? | 0.0065 | 0.012* | 0.01
CC/C(Cc1ccccc1)=N/NC(=O)c1cccc(Br)c1 | -1 | i | i | i | i | 9.2* | 0.0072 | 0.01* | 0.031 | 0.016* | 0.022 | 0.015*
Cc1ccc(Nc2nnc(SCC(=O)Nc3ncc(C(F)(F)F)cc3Cl)s2)cc1 | -9 | i | i | i | i | -2.7 | . | . | . | . | . | .
CCc1cc(=O)oc2cc(C)cc(OCC(=O)NC3CCN(Cc4ccccc4)CC3)c12 | -9 | i | i | i | i | . | . | . | . | . | . | .
CCN(C(=O)COC(=O)[C@H](C)N=C1NS(=O)(=O)c2ccccc21)C1CCS(=O)(=O)C1 (stereo partly drawn) | . | . | . | . | i | . | . | . | . | . | . | .
Cc1cc(SCC(=O)N2CCCC2=O)nc2ccccc12 | . | . | . | . | i | . | . | . | . | . | . | .
Cc1ccc2c(c1)C1CN(C)CCC1N2C(=S)NC(=O)c1ccc(Cl)cc1Cl (stereo not drawn) | -11 | i | i | i | i | 61* | 0.023* | 0.11* | 0.03 | 0.032* | 0.061* | 0.013*
CN(C)S(=O)(=O)c1ccc(NC(=S)NC(=O)c2cccs2)cc1 | -7 | i | i | i | i | 4* | 0.0094 | 0.016* | 0.029 | 0.0084* | ? | 0.0097
O=C(NCCNCCO)C1(C(F)(F)F)C/C(=C\Cc2ccccc2)CCCO1 (stereo not drawn) | -8 | i | i | i | i | . | . | . | . | . | . | .
O=C(NN=C1CCCC1)c1sc2ccccc2c1Cl | -1 | i | i | i | i | 11* | 0.0057 | 0.023* | 0.031 | 0.022* | ? | 0.019*
CCn1c(N2CCC(Cc3ccccc3)CC2)nc2c1c(=O)[nH]c(=O)n2C | -21 | i | i | i | i | -3.1* | 0.0078 | 0.0046 | 0.032 | 0.0061* | 0.016* | 0.011
CC(C)c1ccc(OCC(=O)Nc2cccc(C(=O)Nc3ccccc3C(=O)O)c2)cc1 | -21 | i | i | i | i | -5* | 0.0082 | 0.0055 | 0.033 | 0.0057* | 0.016* | 0.0097
CCN(CCS(=O)(=O)c1ccc(Cl)cc1)C(=O)Nc1ccccc1 | -10 | i | i | i | i | 0.068 | . | . | . | . | . | .
COc1ccccc1C(=O)NNC(=O)c1ccc(Cl)cc1 | -1 | i | i | i | i | -0.56 | . | . | . | . | . | .
S=c1[nH]nc(CNc2cccc(Cl)c2)o1 | -9 | i | i | i | i | -5.2* | 0.0069 | ? | 0.025* | 0.0077 | 0.014* | 0.01
C/C=C/Cn1c(SCCCc2ccccc2)nc2c1c(=O)[nH]c(=O)n2C | -9 | i | i | i | i | -5.1* | 0.0067 | 0.0039 | ? | 0.0054* | ? | 0.0086*
COC(=O)CSc1ccccc1C(=O)OC | -6 | i | i | i | i | 1.1 | . | . | . | . | . | .
O=C(c1ccc2c3n(nc2c1)-c1ccc(Cl)cc1CO3)N1CCCCC1 | -11 | i | i | i | i | -2.2* | 0.0067 | 0.0048 | ? | 0.0079 | ? | 0.012
CN1/C(=C/C(=O)C2CCC2)Sc2ccccc21 | 4 | i | i | i | i | -4.6* | 0.0055 | 0.0043 | 0.022* | 0.0069 | 0.014* | 0.0092
SMILES | hERG protect | KCNQ1 inh | KCNK9 block | KCNQ1 act | KCNK3 block | Cl transport mod | KCC2 secondary | KCC2 bumet counter | KCC2 secondary2 | HEK counter1 | KCC2 ouabain | HEK counter2
COc1ccc(NC(=O)CN2CCCN(S(=O)(=O)c3ccc(F)cc3)CC2)c(OC)c1 | -7 | i | i | i | i | -0.65 | . | . | . | . | . | .
Cc1cc(N2CCOCC2)nc2ccccc12 | -7 | i | i | i | i | -0.0051 | . | . | . | . | . | .
CS/C(N)=N/C(=S)Nc1cccc(Cl)c1 | -12 | i | i | i | i | 7.5* | 0.01 | 0.018* | 0.034 | ? | 0.023 | ?
Cc1cc(C(=O)NNC(=O)c2cccc(Cl)c2)no1 | -4 | i | i | i | i | 7.4* | 0.0068 | 0.014* | 0.032 | 0.014* | ? | 0.018*
CC(C)[C@H](NC(=O)c1ccccc1F)C(=O)Nc1nc2c(s1)CCCC2 | -9 | i | i | i | i | -0.81 | . | . | . | . | . | .
COC(=O)c1ccc(Cn2cnc3c(Cl)ncnc32)cc1 | . | . | . | . | i | . | . | . | . | . | . | .
O=C(NCc1csc(-c2cccs2)n1)c1ccccc1 | -13 | i | i | i | i | -1.9 | . | . | . | . | . | .

Source: PubChem BioAssay
